We go through 3 compounds from ChEMBL document CHEMBL1146654, “3-(7-Azaindolyl)-4-arylmaleimides as potent, selective inhibitors of glycogen synthase kinase-3” (Bioorg Med Chem Lett, 2004).

Test [1] addresses T1, Dual specificity mitogen-activated protein kinase kinase 4 (Mus musculus) (UniProt P47809).
T1 sequence (whole entry): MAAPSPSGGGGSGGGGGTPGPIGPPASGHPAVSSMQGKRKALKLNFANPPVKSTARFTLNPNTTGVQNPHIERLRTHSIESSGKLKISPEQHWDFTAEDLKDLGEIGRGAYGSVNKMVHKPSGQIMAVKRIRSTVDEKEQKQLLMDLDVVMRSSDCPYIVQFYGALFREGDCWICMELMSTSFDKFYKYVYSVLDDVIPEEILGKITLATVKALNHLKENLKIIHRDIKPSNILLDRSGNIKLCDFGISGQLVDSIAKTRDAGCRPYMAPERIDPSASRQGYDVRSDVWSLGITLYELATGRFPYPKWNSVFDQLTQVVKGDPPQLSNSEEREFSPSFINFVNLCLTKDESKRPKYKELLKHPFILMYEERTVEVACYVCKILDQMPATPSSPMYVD
The test is described as follows: Inhibition of Mitogen activated protein kinase kinase 4. Also on record: scale not given: the % may be the effect or the level left.

Test [2] has as its target Serine/threonine-protein kinase N2 (Homo sapiens) (UniProt Q16513). The test is described as follows: Inhibition of compound PRK2. The arrangement: scale not given: the % may be the effect or the level left.
In test [3] the target is T2, Protein kinase C beta type (Homo sapiens, UniProt P05771). The test is described as follows: Inhibitory concentration against human protein kinase C-betaII using histone as substrate.
Test [4] concerns the target 3-phosphoinositide-dependent protein kinase 1 (Homo sapiens, UniProt O15530). The test is described as follows: Inhibition of PDK1.
Test [5] addresses Tyrosine-protein kinase Lyn (Homo sapiens, UniProt P07948). The test is described as follows: Inhibition of Protein tyrosine kinase Lyn.
Test [6] has as its target Cyclin-dependent kinase 2/cyclin A (Homo sapiens, UniProt P24941). The test is described as follows: Inhibition of Cyclin-dependent kinase 2-cyclin A. The test is classed as protein-complex assay.
Test [7] concerns the target Ribosomal protein S6 kinase (P70S6K) (Homo sapiens) (UniProt Q9UBS0+P23443). The test is described as follows: Inhibition of p70 Ribosomal protein S6 kinase. In kind it is protein-complex assay. Also on record: scale not given: the % may be the effect or the level left.
Test [8] concerns the target Tyrosine-protein kinase Fes/Fps (Homo sapiens) (UniProt P07332). The test is described as follows: Inhibition of Fes kinase. Also on record: scale not given: the % may be the effect or the level left.
The target of test [9] is T3, Ribosomal protein S6 kinase alpha-5 (Homo sapiens, UniProt O75582). The test is described as follows: (§1) Inhibition of MSK-1 kinase. Also on record: scale not given: the % may be the effect or the level left.
The target of test [10] is Serine/threonine-protein kinase Chk2 (Homo sapiens) (UniProt O96017). The test is described as follows: Inhibition of Serine/threonine-protein kinase Chk2. Also on record: scale not given: the % may be the effect or the level left.
Sequence of Serine/threonine-protein kinase Chk2 (Homo sapiens) (O96017 whole entry): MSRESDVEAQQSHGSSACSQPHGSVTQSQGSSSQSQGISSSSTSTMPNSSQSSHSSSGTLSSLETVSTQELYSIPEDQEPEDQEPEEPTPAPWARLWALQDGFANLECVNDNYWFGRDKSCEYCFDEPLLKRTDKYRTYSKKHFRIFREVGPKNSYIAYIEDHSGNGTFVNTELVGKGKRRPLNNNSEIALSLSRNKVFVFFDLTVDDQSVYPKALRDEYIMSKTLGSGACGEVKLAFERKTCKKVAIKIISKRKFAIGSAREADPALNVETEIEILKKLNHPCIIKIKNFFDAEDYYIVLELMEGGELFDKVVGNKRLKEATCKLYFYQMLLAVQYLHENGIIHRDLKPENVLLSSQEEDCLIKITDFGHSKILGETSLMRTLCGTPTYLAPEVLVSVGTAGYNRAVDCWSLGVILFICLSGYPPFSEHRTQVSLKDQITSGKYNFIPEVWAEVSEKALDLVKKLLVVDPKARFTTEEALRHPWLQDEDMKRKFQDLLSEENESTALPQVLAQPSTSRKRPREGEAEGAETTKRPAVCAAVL
Test [11] deals with Ribosomal protein S6 kinase alpha-3 (Homo sapiens, UniProt P51812). The test is described as follows: Inhibition of Ribosomal S6 kinase 3.
Sequence of Ribosomal protein S6 kinase alpha-3 (P51812 whole entry): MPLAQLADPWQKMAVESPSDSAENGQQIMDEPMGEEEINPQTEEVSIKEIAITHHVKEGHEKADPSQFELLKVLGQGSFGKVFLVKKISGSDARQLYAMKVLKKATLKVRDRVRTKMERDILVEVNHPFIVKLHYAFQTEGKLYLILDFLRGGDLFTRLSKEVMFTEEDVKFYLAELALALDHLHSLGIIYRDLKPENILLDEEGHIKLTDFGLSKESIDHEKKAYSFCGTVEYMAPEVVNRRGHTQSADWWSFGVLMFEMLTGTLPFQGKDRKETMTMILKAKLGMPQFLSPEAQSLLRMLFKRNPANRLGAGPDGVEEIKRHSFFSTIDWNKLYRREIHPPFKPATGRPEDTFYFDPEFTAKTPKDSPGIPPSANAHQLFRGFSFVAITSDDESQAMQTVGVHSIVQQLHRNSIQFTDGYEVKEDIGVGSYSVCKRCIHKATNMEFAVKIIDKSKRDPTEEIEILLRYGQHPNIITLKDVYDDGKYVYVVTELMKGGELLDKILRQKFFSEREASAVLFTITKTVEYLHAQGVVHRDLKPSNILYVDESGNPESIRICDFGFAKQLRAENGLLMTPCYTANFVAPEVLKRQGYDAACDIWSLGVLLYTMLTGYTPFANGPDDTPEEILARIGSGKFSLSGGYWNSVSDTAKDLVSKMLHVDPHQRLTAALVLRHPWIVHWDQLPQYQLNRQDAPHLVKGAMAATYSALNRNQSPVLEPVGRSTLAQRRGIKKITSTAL
Test [12] concerns the target T4, MAP kinase-activated protein kinase 5 (Homo sapiens) (UniProt Q8IW41).
T4 sequence (whole entry): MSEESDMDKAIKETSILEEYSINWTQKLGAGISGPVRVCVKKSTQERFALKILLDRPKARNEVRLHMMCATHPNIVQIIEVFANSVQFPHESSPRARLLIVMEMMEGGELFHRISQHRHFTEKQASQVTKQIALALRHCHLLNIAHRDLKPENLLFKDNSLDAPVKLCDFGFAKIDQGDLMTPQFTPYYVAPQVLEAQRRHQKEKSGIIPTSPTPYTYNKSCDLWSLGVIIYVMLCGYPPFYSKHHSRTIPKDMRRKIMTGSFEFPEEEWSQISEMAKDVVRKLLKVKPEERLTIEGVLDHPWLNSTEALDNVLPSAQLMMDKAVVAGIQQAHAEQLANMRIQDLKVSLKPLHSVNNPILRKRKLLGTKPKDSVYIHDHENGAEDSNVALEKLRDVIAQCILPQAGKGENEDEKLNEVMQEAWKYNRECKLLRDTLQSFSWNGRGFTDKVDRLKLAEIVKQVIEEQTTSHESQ
The test is described as follows: Inhibition of PRAK, MAPK5. The arrangement: scale not given: the % may be the effect or the level left.

Another test is filed under the species Mus musculus. The test is described as follows: Inhibition of Abl kinase. The arrangement: scale not given: the % may be the effect or the level left.
Test [13] concerns the target Glycogen synthase kinase-3 beta (Homo sapiens, UniProt P49841). The test is described as follows: Effective concentration of compound against glycogen synthase kinase-3 in HEK293 cells. In kind it is functional, cell-based. In outline:
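HEK293 cells exposed to compound; glycogen synthase activity then measured in cell extracts as ¹⁴C-UDP glucose incorporation into glycogen. EC₅₀ averaged from triplicate determinations.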

The target of test [14] is Platelet-derived growth factor receptor alpha (Homo sapiens) (UniProt P16234). The test is described as follows: Inhibition of PDGFRalpha. Also on record: scale not given: the % may be the effect or the level left.
Sequence of Platelet-derived growth factor receptor alpha (Homo sapiens) (P16234 whole entry): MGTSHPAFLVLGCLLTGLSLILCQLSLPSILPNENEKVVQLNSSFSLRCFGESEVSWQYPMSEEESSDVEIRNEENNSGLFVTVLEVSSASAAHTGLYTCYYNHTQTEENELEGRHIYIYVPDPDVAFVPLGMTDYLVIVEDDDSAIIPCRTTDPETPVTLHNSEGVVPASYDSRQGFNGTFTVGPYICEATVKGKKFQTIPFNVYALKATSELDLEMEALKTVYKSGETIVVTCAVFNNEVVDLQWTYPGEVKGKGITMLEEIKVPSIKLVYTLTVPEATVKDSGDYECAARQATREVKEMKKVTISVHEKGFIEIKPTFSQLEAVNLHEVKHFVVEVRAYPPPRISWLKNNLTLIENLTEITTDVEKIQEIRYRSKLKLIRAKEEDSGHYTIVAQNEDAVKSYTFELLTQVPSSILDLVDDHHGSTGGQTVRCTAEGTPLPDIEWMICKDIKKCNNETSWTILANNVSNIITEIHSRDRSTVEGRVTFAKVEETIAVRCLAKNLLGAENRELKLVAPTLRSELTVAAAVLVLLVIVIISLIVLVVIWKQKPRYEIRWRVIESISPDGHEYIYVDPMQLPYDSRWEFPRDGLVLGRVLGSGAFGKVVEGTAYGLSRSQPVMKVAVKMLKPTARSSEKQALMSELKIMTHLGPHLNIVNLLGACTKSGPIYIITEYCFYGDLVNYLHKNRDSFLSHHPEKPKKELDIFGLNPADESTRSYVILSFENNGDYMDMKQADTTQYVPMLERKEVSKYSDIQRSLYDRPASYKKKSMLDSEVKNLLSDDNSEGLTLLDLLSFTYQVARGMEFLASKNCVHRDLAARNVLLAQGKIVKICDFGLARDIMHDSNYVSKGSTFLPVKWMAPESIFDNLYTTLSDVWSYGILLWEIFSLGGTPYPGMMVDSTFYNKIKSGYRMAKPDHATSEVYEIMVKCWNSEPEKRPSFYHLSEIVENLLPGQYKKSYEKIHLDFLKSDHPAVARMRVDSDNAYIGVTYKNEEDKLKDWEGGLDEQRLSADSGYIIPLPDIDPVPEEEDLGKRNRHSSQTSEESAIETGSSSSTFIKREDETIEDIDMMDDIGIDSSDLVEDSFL
The target in test [15] is Mitogen-activated protein kinase 11 (Homo sapiens) (UniProt Q15759). The test is described as follows: Inhibition of Stress activated protein kinase 2b. Also on record: scale not given: the % may be the effect or the level left.
Sequence of Mitogen-activated protein kinase 11 (Homo sapiens) (Q15759 whole entry): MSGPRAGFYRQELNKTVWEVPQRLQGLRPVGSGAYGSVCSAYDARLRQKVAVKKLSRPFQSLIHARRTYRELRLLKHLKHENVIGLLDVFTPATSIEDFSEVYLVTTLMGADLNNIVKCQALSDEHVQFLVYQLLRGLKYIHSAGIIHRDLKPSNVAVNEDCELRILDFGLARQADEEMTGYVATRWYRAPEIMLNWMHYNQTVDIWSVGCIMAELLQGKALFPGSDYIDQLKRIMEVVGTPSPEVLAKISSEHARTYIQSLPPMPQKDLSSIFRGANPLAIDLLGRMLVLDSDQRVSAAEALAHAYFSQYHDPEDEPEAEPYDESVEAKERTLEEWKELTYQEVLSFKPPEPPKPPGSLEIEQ
The target in test [16] is T5, Mitogen-activated protein kinase 12 (Homo sapiens) (UniProt P53778).
T5 sequence (whole entry): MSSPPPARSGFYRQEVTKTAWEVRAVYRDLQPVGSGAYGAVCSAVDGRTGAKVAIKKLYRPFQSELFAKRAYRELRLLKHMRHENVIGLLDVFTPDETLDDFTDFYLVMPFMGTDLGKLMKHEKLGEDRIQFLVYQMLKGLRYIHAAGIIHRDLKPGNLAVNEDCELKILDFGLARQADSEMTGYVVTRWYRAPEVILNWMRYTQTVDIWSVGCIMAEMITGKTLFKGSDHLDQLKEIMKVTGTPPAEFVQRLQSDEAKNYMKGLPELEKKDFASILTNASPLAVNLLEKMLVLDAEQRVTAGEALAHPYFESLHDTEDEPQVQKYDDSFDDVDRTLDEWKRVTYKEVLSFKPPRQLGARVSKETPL
The test is described as follows: Inhibition of Stress activated protein kinase 3. Also on record: scale not given: the % may be the effect or the level left.

Test [17] addresses Cyclin-dependent kinase 7/ cyclin H (Homo sapiens) (UniProt P51946+P50613). The test is described as follows: Inhibition of Cyclin-dependent kinase 7-cyclin H. In kind it is protein-complex assay. The arrangement: scale not given: the % may be the effect or the level left.
The target of test [18] is MAP kinase-activated protein kinase 2 (Homo sapiens) (UniProt P49137). The test is described as follows: Inhibition of MAP kinase-activated protein kinase 2. The arrangement: scale not given: the % may be the effect or the level left.
Sequence of MAP kinase-activated protein kinase 2 (Homo sapiens) (P49137 whole entry, looked up): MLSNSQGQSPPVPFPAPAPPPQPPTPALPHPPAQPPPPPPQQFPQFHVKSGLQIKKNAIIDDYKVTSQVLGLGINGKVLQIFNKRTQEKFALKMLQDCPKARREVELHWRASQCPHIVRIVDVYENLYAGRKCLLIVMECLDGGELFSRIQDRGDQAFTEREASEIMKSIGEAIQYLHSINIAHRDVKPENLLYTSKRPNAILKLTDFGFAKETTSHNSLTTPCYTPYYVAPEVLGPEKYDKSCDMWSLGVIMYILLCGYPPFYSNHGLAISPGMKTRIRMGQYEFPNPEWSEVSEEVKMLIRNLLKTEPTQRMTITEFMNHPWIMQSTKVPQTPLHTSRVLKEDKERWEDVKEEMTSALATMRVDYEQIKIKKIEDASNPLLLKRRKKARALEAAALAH
In test [19] the target is T3, Ribosomal protein S6 kinase alpha-5. The description is as §1.
Test [20] deals with Casein kinase I (Saccharomyces cerevisiae). The test is described as follows: Inhibition of Casein kinase I. The arrangement: scale not given: the % may be the effect or the level left.
Test [21] concerns the target T2, Protein kinase C beta type. The test is described as follows: Inhibition of protein kinase C-betaII at 10 uM.

Sequence of Tyrosine-protein kinase Fes/Fps (Homo sapiens) (P07332 whole entry): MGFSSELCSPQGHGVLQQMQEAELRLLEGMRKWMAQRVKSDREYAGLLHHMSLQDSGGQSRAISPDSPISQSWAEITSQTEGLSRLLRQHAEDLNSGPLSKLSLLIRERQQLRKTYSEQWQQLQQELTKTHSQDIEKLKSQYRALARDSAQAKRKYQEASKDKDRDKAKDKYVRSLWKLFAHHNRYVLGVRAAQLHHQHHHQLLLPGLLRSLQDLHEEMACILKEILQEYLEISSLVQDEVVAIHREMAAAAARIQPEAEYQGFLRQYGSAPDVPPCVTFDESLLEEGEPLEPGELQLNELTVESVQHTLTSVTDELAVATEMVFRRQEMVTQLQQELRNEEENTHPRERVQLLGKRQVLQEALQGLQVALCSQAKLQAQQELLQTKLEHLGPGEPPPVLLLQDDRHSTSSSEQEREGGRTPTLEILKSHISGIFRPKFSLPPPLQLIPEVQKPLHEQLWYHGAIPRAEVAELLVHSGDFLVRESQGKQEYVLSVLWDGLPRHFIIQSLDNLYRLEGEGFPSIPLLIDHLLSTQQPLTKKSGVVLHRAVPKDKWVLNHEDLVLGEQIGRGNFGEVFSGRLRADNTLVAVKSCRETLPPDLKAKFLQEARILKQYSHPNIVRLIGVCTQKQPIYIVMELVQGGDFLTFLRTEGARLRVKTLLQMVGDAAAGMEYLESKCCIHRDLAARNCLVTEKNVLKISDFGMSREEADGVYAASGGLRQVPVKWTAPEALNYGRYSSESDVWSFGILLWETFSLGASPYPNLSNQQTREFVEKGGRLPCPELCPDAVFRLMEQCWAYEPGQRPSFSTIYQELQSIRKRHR
Sequence of Serine/threonine-protein kinase N2 (Homo sapiens) (Q16513 whole entry, looked up): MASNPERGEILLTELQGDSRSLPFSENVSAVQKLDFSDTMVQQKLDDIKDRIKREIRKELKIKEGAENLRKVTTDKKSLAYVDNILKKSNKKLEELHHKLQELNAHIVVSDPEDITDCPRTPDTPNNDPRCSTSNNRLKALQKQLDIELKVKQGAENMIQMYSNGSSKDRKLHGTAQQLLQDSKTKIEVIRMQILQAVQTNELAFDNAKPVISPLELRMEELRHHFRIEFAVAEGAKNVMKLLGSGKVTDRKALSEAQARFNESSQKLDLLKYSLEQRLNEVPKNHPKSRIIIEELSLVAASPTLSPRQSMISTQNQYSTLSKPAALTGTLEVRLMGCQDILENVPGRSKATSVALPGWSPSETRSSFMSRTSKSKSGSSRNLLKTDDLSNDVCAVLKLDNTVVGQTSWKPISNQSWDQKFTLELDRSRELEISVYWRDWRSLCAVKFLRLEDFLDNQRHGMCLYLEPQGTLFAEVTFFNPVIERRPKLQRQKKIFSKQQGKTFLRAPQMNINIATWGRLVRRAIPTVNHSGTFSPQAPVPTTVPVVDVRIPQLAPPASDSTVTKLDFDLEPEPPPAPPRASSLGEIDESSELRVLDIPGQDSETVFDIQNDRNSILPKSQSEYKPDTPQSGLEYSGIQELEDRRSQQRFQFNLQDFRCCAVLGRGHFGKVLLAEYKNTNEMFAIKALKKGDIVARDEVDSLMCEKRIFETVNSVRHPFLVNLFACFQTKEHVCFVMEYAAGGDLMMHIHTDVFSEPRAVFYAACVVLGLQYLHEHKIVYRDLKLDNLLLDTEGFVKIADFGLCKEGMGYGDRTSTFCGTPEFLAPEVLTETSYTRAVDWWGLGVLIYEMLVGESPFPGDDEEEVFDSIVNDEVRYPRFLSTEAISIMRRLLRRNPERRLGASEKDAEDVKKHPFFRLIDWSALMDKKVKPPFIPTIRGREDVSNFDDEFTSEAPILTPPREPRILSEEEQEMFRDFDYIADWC

Consider `COc1ccccc1C1=C(c2cn(CCCNC(=O)OC(C)(C)C)c3ncccc23)C(=O)NC1=O`, for which the Activity came out at 101% in test [1]; 68% in test [2]; 82% in [7]; 87% in test [8]; 61% in test [9]; 49% in [10]. Also, the Activity was determined as 57% in test [12]; 91% in the test filed under Mus musculus; 108% in [14]; 106% in test [15]; 122% in [16]; 60% in test [17]. For the same compound, the IC50 (as a rule, the concentration that inhibits the measured activity by half) in test [3] turned out to be 2.26 µM; in test [4], 0.57 µM; in test [5], 1.8 µM; in [6], 0.068 µM; in [11], 0.64 µM. The EC50 (as a rule, the concentration giving half of the maximal effect) in [13] stood at 0.04 µM.

As to `COCCCn1cc(C2=C(c3ccccc3O)C(=O)NC2=O)c2cccnc21`, the Activity in [1] amounted to 86%; in [2] it was 76%; in test [18], 97%; in test [7], 87%; in [8] it was 79%; in test [9], 57%. Also, the Activity in [10] is 75%; in test [12] it was 82%; in the test filed under Mus musculus it was 86%; in test [14], 99%; in test [15], 102%; in test [16], 120%. In test [17], the Activity was determined as 47%. In addition, the concentration for half-maximal inhibition (IC50) in test [3] amounted to 4.36 µM; in test [6], 0.43 µM; in test [11], 2 µM.

Turning to `O=C1NC(=O)C(c2cn(CCCO)c3ncccc23)=C1c1ncc(C(F)(F)F)cc1Cl`, the Activity in test [1] came out at 87%; in test [2] it was 71%; in test [20], 66%; in [18], 85%; in test [7] it was 88%; in [8], 81%. The Activity in test [10] was found to be 92%; in test [12], 59%; in the test listed under Mus musculus it was 93%; in [14], 86%; in test [15] it was 94%; in test [16], 86%. In addition, the Activity in test [17] was 59%. Besides, the IC50 in [19] was > 10 µM; in test [6], 2.8 µM. Also, the inhibition (usually the share of the control response that was lost under treatment) in test [21] was < 50%. In test [13], this compound showed an EC50 of 0.62 µM.
